The target of series [1] is T1, Type-1 angiotensin II receptor (Homo sapiens, UniProt P30556).
T1 sequence (P30556 whole entry): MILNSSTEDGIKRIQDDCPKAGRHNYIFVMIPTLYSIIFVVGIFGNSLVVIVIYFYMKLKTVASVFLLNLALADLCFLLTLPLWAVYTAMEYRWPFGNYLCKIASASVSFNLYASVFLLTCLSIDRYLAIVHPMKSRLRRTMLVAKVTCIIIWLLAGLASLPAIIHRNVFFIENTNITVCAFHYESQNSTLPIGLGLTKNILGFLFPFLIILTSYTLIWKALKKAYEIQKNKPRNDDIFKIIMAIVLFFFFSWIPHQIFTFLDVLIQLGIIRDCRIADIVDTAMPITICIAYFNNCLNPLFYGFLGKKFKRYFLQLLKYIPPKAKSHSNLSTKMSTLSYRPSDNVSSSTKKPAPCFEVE
The series can be described thus: Displacement of [125-I]-[Sar1, Ile8] from recombinant human AT1R transfected in human HEK293 cells incubated for 2 hrs by liquid scintillation counter analysis. The format is cell-based.

The target in series [2] is T2, Type-2 angiotensin II receptor (Homo sapiens, UniProt P50052).
T2 sequence (P50052 whole entry): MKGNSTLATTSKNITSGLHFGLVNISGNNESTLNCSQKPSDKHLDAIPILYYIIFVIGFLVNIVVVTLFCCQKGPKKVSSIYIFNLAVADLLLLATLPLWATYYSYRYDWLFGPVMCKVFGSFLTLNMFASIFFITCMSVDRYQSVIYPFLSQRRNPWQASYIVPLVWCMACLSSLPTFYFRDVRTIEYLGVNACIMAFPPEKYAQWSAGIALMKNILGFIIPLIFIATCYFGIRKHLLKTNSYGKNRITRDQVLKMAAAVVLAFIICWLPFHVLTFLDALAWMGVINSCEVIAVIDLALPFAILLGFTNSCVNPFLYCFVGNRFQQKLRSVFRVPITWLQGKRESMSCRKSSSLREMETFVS
The series can be described thus: Displacement of [125-I]-[Sar1, Ile8] from recombinant human AT2R transfected in human HEK293 cells incubated for 2 hrs by liquid scintillation counter analysis. It is filed as cell-based.

The nature of series [3]: Stability of compound in human plasma assessed as parent compound remaining incubated for 24 hrs by LC-MS/MS analysis. It is filed as ADME, cell-free. Conditions: read-out: Stabilty. The procedure, abridged:
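Peptides were incubated in human plasma and sampled at different time intervals up to 24 h. Remaining concentration was monitored by LC-MS using selected abundant transitions and expressed relative to the initial concentration.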

The species named for series [4] is Homo sapiens. The series can be described thus: Selectivity index, ratio of IC50 for displacement of [125-I]-[Sar1, Ile8] from recombinant human AT1R transfected in human HEK293 cells to IC50 for displacement of [125-I]-[Sar1, Ile8] from recombinant human AT2R transfected in human HEK293 cells.

Consider seven compounds from ChEMBL document CHEMBL4811266 (Bioorg Med Chem Lett, 2021).

Numbered stars: 1 amine (or outer) side, 2 acyl side, 3 side chain; on linkers, the order of the positions; unused ones are H or OH. Square brackets hold non-standard residues; d marks the D form. Peptide text beside a SMILES is read from it. X1 = O=C([C@@H]1Cc2cc(O)ccc2CN1[*:1])[*:2]; Tic(7-OH) = O=C(O)[C@@H]1Cc2ccc(O)cc2CN1

One may read the IC50 as the concentration that inhibits the measured activity by half. On to `CC[C@H](C)[C@H](NC(=O)[C@H](Cc1ccc(O)cc1)NC(=O)[C@@H](NC(=O)[C@H](CCCNC(=N)N)NC(=O)[C@@H](N)CC(=O)O)C(C)C)C(=O)N[C@H]1Cc2c([nH]c3ccccc23)CN(CC(=O)N[C@@H](Cc2ccccc2)C(=O)O)C1=O`, for which the IC50 is above 10000 nM in series [1] and 45.7 nM in series [2]. In addition, in series [3], the remaining at 24 h was above 50%. In addition, the Ratio IC50 in series [4] was above 219.

With `CC[C@H](C)[C@H](NC(=O)[C@H](Cc1ccc(O)cc1)NC(=O)[C@@H](NC(=O)[C@@H](N)CCCNC(=N)N)C(C)C)C(=O)N[C@H]1Cc2c([nH]c3ccccc23)CN(CC(=O)N[C@@H](Cc2ccccc2)C(=O)O)C1=O`, the IC50 was above 10000 nM in series [1] and 107 nM in series [2]. Besides, the remaining at 24 h in series [3] was found to be 70%. Besides, the Ratio IC50 in series [4] is above 94.

As to `CC[C@H](C)[C@H](NC(=O)[C@H](Cc1ccc(O)cc1)NC(=O)[C@@H](NC(=O)[C@H](CCCNC(=N)N)NC(=O)[C@@H](N)CC(=O)O)C(C)C)C(=O)N1Cc2cc(O)ccc2C[C@H]1C(=O)N1CCC[C@H]1C(=O)N[C@@H](Cc1ccccc1)C(=O)O` (H-DRVYI[Tic(7-OH)]PF-OH), the IC50 in series [1] is above 10000 nM; in series [2] it was 89.2 nM. Besides, the remaining at 24 h in series [3] is above 90%. Besides, the Ratio IC50 in series [4] is above 112.

On to `CC[C@H](C)[C@H](NC(=O)[C@H](Cc1ccc(O)cc1)NC(=O)[C@@H](NC(=O)[C@H](CCCNC(=N)N)NC(=O)[C@@H](N)CC(=O)O)C(C)C)C(=O)N1Cc2ccc(O)cc2C[C@H]1C(=O)N1CCC[C@H]1C(=O)N[C@@H](Cc1ccccc1)C(=O)O` (H-DRVYI[X1]PF-OH), for which the IC50 in series [1] turned out to be 174 nM; in series [2], 59.3 nM. Also, the remaining at 24 h in series [3] is above 50%. Further, the Ratio IC50 in series [4] is 2.9.

`CC[C@H](C)[C@H](NC(=O)[C@H](Cc1ccc(O)cc1)NC(=O)[C@@H](NC(=O)[C@@H](N)CCCNC(=N)N)C(C)C)C(=O)N1Cc2cc(O)ccc2C[C@H]1C(=O)N1CCC[C@H]1C(=O)N[C@@H](Cc1ccccc1)C(=O)O` (H-RVYI[Tic(7-OH)]PF-OH): the IC50 in series [1] was 134 nM; in series [2], 119 nM. Besides, in series [3], the remaining at 24 h is above 70%. Besides, in series [4], the Ratio IC50 is 1.1.

Turning to `CC[C@H](C)[C@H](NC(=O)[C@H](Cc1ccc(O)cc1)NC(=O)[C@@H](NC(=O)[C@@H](N)CCCNC(=N)N)C(C)C)C(=O)N1Cc2ccc(O)cc2C[C@H]1C(=O)N1CCC[C@H]1C(=O)N[C@@H](Cc1ccccc1)C(=O)O` (H-RVYI[X1]PF-OH), the IC50 came out at 2010 nM in series [1] and 315 nM in series [2]. For the same compound, in series [3], the remaining at 24 h is above 50%. Besides, the Ratio IC50 in series [4] was 6.4.

Regarding H-DRVYIYPF-OH, the IC50 in series [1] came out at 72600 nM. In series [3], the remaining at 24 h is above 50%. Further, the Ratio IC50 in series [4] came out at 18000.
